Published values from different studies.
Lines come from different studies, so protocols differ.
MAL12: Alpha-glucosidase MAL12 (MAL12, Saccharomyces cerevisiae S288c, UniProt P53341)

Compound | target | effect on | action | technique | setting | IC50 [µM]
NC(=S)N/N=C/c1cc2ccccc2nc1SCc1cn(CC(=O)Nc2ccccc2)nn1 | MAL12 | enzyme activity | inhibitor |  |  | 379
C[C@@H]1O[C@@H](O[C@H]2[C@H](O)[C@@H](O)[C@H](OC[C@H]3O[C@@H](OC(=O)[C@]45CCC(C)(C)C[C@H]4C4=CC[C@@H]6[C@@]7(C)CC[C@H](O[C@@H]8OC[C@H](O)[C@H](O)[C@H]8O[C@@H]8O[C@H](CO)[C@@H](O)[C@H](O)[C@H]8O)C(C)(C)[C@@H]7CC[C@@]6(C)[C@]4(C)CC5)[C@H](O)[C@@H](O)[C@@H]3O)O[C@@H]2CO)[C@H](O)[C@H](O)[C@H]1O | MAL12 | enzyme activity | inhibitor |  |  | 0.61
C[C@@H](OC(C)(C)C)[C@H](NC(=O)OCc1ccccc1)C(=O)N[C@@H](CC1CCCCC1)C(=O)NN(CCC(N)=O)C(=O)C(Cl)Cl | Replicase polyprotein 1ab, main protease (rep, Severe acute respiratory syndrome coronavirus 2, UniProt P0DTD1) | enzyme activity | inhibitor |  | with preincubation | 0.068
COc1cc(C(c2c(O)c3ccccc3oc2=O)c2c(O)c3ccccc3oc2=O)ccc1OCc1cn(CC(=O)Nc2ccc([N+](=O)[O-])cc2)nn1 | MAL12 | enzyme activity | inhibitor | absorbance |  | 12.2
Cc1cccc(NC(=O)Cn2cc(CSc3nc4ccccc4cc3/C=N/NC(N)=S)nn2)c1 | MAL12 | enzyme activity | inhibitor |  |  | 247
Cc1ccc2[nH]c(=O)c(CNC3CCCCC3)cc2c1 | Alpha-1A adrenergic receptor (ADRA1A, Homo sapiens, UniProt P35348, M292L) | calcium signal | antagonist |  |  | 11
CC1(C)CC[C@]2(C(=O)O)CC[C@]3(C)C(=CC[C@@H]4[C@@]5(C)CC[C@H](O[C@@H]6O[C@H](C(=O)O)[C@@H](O)[C@H](O)[C@H]6O)C(C)(C)[C@@H]5CC[C@]43C)[C@@H]2C1 | MAL12 | enzyme activity | inhibitor |  |  | 0.69
NC(=S)N/N=C/c1cc2ccccc2nc1SCc1cn(CC(=O)Nc2cccc([N+](=O)[O-])c2)nn1 | MAL12 | enzyme activity | inhibitor |  |  | 217
Cc1ccc2oc(=O)cc(NCCO)c2c1 | Alpha-1A adrenergic receptor (ADRA1A, Homo sapiens, UniProt P35348, I178V) | calcium signal | antagonist |  |  | 331
Cc1ccc(NC(=O)Cn2cc(CSc3nc4ccccc4cc3/C=N/NC(N)=S)nn2)cc1 | MAL12 | enzyme activity | inhibitor |  |  | 490
COc1cc(C(c2c(O)c3ccccc3oc2=O)c2c(O)c3ccccc3oc2=O)ccc1OCc1cn(CC(=O)Nc2ccccc2C)nn1 | MAL12 | enzyme activity | inhibitor | absorbance |  | 50.2
C=C1CC[C@]2(C(=O)O[C@@H]3O[C@H](CO[C@@H]4O[C@H](CO)[C@@H](O[C@@H]5O[C@@H](C)[C@H](O)[C@@H](O)[C@H]5O)[C@H](O)[C@H]4O)[C@@H](O)[C@H](O)[C@H]3O)CC[C@]3(C)C(=CC[C@@H]4[C@@]5(C)CC[C@H](O[C@@H]6OC[C@H](O)[C@H](O)[C@H]6O[C@@H]6O[C@@H](C)[C@H](O)[C@@H](O)[C@H]6O)C(C)(C)[C@@H]5CC[C@]43C)[C@@H]2C1 | MAL12 | enzyme activity | inhibitor |  |  | 0.74
COc1cc(C(c2c(O)c3ccccc3oc2=O)c2c(O)c3ccccc3oc2=O)ccc1OCc1cn(CC(=O)Nc2ccc(Br)cc2)nn1 | MAL12 | enzyme activity | inhibitor | absorbance |  | 81.7
CC1(CN)CCN(c2cnc3c(Sc4ccncc4Cl)n[nH]c3n2)CC1 | Tyrosine-protein phosphatase non-receptor type 1 (PTPN1, Homo sapiens, UniProt P18031) | enzyme activity | inhibitor |  |  | > 100
